Measured values as given in ChEMBL document CHEMBL1777787, “Identification of 4H,6H-[2]benzoxepino[4,5-c][1,2]oxazoles as novel squalene synthase inhibitors” (Bioorg Med Chem Lett, 2011).

How the values were obtained:
Squalene synthase = molecular target: T1, Squalene synthase (Homo sapiens, UniProt P37268); assay: Inhibition of recombinant squalene synthase assessed as conversion of trans,trans-[1-3H]farnesyl pyrophosphate to [3H]squalene after 10 mins by liquid scintillation counting
T1 sequence (P37268 whole entry): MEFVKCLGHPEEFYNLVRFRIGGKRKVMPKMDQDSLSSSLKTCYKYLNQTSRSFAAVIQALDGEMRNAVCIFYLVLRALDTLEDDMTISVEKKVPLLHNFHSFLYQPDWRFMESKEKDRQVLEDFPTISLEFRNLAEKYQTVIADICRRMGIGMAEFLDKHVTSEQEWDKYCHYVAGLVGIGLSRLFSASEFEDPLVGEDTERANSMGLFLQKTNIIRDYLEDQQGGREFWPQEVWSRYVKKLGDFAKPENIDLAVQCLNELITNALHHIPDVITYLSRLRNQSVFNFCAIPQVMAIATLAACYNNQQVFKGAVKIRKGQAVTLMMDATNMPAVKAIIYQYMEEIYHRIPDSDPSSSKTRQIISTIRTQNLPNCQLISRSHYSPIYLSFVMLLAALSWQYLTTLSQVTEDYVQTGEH
Outline: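 Recombinant SQS in 1 mM NADPH, 5 mM DTT, 10% PBS, 10 mM sodium fluoride and 0.5 mM MgCl₂, pH 7.5. Compounds were added from DMSO at defined concentrations. The reaction was started with farnesyl pyrophosphate plus 0.2 nM trans,trans-[1-³H]-farnesyl pyrophosphate, run 10 min at 37 °C, then extracted with chloroform/methanol. IC50 values are means of three experiments.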

[1] = Stability in human liver microsomes assessed as compound remaining after 60 mins; format: ADME, Microsome; details: read-out: Stability
Mus musculus [2] = assay: In vivo inhibition of squalene synthase in NMRI mouse assessed as inhibition of hepatic [14C]cholesterol biosynthesis at 3 mg/kg, po measured after 1 hr by liquid scintillation counting
Mus musculus [3] = assay: In vivo inhibition of squalene synthase in NMRI mouse assessed as inhibition of hepatic [14C]cholesterol biosynthesis at 1 mg/kg, po measured after 1 hr by liquid scintillation counting

Compound | IC50 (Squalene synthase) | remaining at 1 h [1] | inhibition in vivo at 3 mg/kg (Mus musculus [2]) | inhibition in vivo at 1 mg/kg (Mus musculus [3])
COc1cccc([C@@H]2O[C@@H](CC(=O)O)c3noc(C(C)C)c3-c3ccc(Cl)cc32)c1OC | 1420 nM |  |  | 
COc1cccc([C@H]2O[C@H](CC(=O)O)c3noc(C(C)C)c3-c3ccc(Cl)cc32)c1OC | 56 nM | 100% | 58% | 
COc1cccc([C@H]2O[C@H](CC(=O)N3CC[C@@H](O)C3)c3noc(C(C)C)c3-c3ccc(Cl)cc32)c1OC | 162 nM |  |  | 
COc1cccc([C@H]2O[C@H](CC(=O)N3CCC(CC(=O)O)CC3)c3noc(C(C)C)c3-c3ccc(Cl)cc32)c1OC | 131 nM | 91% | 80% | 
COc1cccc([C@H]2O[C@H](CC(=O)N3CCC(C(=O)O)CC3)c3noc(C(C)C)c3-c3ccc(Cl)cc32)c1OC | 112 nM |  |  | 
COc1cccc([C@H]2O[C@H](CC(=O)O)C(=O)N(CC(C)(C)CO)c3ccc(Cl)cc32)c1OC | 223 nM |  |  | 
COc1cccc([C@H]2O[C@H](CC(=O)N3CCC(CC(=O)O)CC3)C(=O)N(CC(C)(C)CO)c3ccc(Cl)cc32)c1OC | 260 nM | 37% |  | 
COc1cccc(C2OC(CC(=O)O)c3noc(C(C)C)c3-c3ccc(Cl)cc32)c1OC (single isomer, unassigned; enantiomer 2) | 5500 nM |  |  | 
COc1cccc(C2OC(CC(=O)O)c3noc(C(C)C)c3-c3ccc(Cl)cc32)c1OC (single isomer, unassigned; enantiomer 3) | 169 nM | 64% | 31% | 
COc1cccc([C@H]2O[C@H](CC(=O)N3CCC(CC(=O)O)CC3)C(=O)N(CC(C)(C)COC(C)=O)c3ccc(Cl)cc32)c1OC [LAPAQUISTAT ACETATE] | 213 nM | 7% | 73% | 59%
